How the values were obtained:
[1] = Plasma and CSF pharmacokinetics in beagle dogs; format: in vivo, dog
[2] = biological target: Porcine gastric mucosa pepsin (Sus scrofa, UniProt P00791); assay: Pepsin FRET assay; format: biochemical; conditions: read-out: Pepsin FRET Assay Absolute IC50; n = 2; value (SD)
[3] = Clinical multiple-dose pharmacokinetics; format: in vivo, human; conditions: for AUCτ,ss / CLR / t1/2 / tmax: day 14; for AUCτ,ss / CLR / t1/2 / Cmax: geometric mean (CV%); for tmax: median (range); for Cmax: day 14 steady state
Procedure, shortened: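 Healthy subjects took daily oral doses for 14 days. Plasma was sampled up to 24 h after the first dose, before the day-14 dose and up to 120 h after it, plus pre-dose troughs every 2 days to assess steady state. Clearance, apparent volume, tmax and t1/2 were reported. Accumulation ratio = AUCτ,ss divided by first-dose AUCτ, per subject.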

[4] = tested on: Aβ1-x in plasma and CSF of beagle dogs; assay: Pharmacodynamics in cannulated beagle dogs; format: in vivo, dog; conditions: 1.5 mg/kg oral
Procedure, shortened: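 Six male cannulated beagle dogs received a single 1.5 mg/kg oral dose in 1% hydroxyethylcellulose. Plasma was sampled pre-dose and at 0.5–48 h. CSF was sampled 0.5 h pre-dose (baseline) and at 3, 6, 9, 24 and 48 h. Aβ1–x was measured by sandwich ELISA (m266.2 capture, biotinylated 3D6 reporter), averaged across dogs and expressed relative to baseline. Statistics: ANOVA with Tukey post hoc.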

[5] = tested on: CSF Aβ1–40 and Aβ1–42 in healthy subjects; assay: Clinical single-dose CSF Aβ pharmacodynamics; format: in vivo, human
Procedure, shortened: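 Healthy subjects received single doses of 1.6, 10 or 26 mg or placebo. Serial CSF was drawn through an indwelling subarachnoid lumbar catheter from 4 h pre-dose to 36 h post-dose. For each subject, the time of the lowest observed Aβ1–40 and Aβ1–42 concentration, the change from baseline at nadir and the 24 h time-averaged change from baseline were reported.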

[6] = biological target: T1, Renin recombinant human enzyme (Homo sapiens, UniProt P00797); assay: Renin FRET assay; format: biochemical; conditions: read-out: Renin FRET Assay Absolute IC50; n = 1/2; value (SD)
T1 sequence (P00797 67-406): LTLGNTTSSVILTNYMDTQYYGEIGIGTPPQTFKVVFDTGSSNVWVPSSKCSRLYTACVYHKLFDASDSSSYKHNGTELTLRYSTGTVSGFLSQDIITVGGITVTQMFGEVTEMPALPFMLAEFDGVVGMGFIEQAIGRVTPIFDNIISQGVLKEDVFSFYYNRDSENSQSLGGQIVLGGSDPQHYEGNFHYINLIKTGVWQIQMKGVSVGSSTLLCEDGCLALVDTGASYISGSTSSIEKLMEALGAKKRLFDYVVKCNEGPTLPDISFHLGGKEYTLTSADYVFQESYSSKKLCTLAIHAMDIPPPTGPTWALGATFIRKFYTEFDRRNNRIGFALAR

[7] = tested on: Aβ1-x, C99, sAβPPβ in PDAPP mice; assay: In vivo pharmacodynamics in PDAPP mice; set-up: species or system mouse; conditions: 3.0 mg/kg oral
Procedure, shortened: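 Young (2–3 months) female PDAPP mice (n = 6–8 per group) got a single oral gavage of vehicle (7% Pharmasolve, 10 mL/kg) or 0.3, 1.0 or 3.0 mg/kg. Hippocampal and cortical Aβ1–x, C99 and sAβPPβ were measured in brain extracts 3 h post-dose. In a time course (3.0 mg/kg, n = 6), hippocampal and CSF Aβ1–x were measured at 3, 6, 9 and 12 h. Statistics: ANOVA, then Tukey post hoc, p < 0.05.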

[8] = tested on: CSF Aβ1–40, Aβ1–42, sAβPPα, sAβPPβ in healthy subjects; assay: Clinical multiple-dose CSF pharmacodynamics; format: in vivo, human
[9] = tested on: patients with mild AD; conditions: Phase II study; cited from earlier work
[10] = Brain homogenate protein binding; format: in vitro ADME, mouse; conditions: equilibrium dialysis
Procedure, shortened: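 Fraction unbound was determined in vitro by equilibrium dialysis of mouse brain homogenate or dog plasma. Unbound concentrations were derived by multiplying the total measured concentrations by this fraction unbound.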

[11] = tested on: PDAPP primary cortical neurons; assay: PDAPP neuronal cytotoxicity; format: cell-based, mouse
Procedure, shortened: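 Primary cortical neurons from gestational-day-16 PDAPP (APP V717F) embryos were grown at 15×10^4 cells/well in DMEM/F12 (1:1) with B27. Cells were exposed to test compound for 24 h at 37°C. Viability was read by MTT assay as absorbance at 595 nm.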

[12] = 1 mg daily for 14 days, 24 h after final dose
[13] = 26 mg daily for 14 days, samples below LLOQ assigned one-half the LLOQ

Porcine gastric mucosa pepsin, sequence (P00791 60-385): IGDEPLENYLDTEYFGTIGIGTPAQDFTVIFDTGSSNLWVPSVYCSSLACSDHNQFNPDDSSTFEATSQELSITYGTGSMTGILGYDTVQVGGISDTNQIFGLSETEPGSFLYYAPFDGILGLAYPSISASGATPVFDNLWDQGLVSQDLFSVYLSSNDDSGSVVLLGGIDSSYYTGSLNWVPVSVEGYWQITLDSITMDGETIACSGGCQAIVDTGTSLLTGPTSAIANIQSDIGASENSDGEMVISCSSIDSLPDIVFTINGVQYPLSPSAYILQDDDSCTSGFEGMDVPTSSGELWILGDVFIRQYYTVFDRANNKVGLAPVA

mean CSF AUC (3–9 h) ([1]; 1.5 mg/kg oral): 0.025 µM·h
mean free plasma AUC (3–9 h) ([1]; 1.5 mg/kg oral): 0.028 µM·h
plasma AUC(0-∞) ([1]; 1.5 mg/kg oral, mean±SD): 10.812 ± 5.195 µM·h
Cmax ([1]; read-out: maximum plasma concentration (Cmax), 1.5 mg/kg oral, mean±SD): 2990 ± 750 nM
IC50 [2]: > 14 µM
AUCτ,ss ([3]; multiple dose 1 mg): 38.6 (25) ng·h/mL
CLR ([3]; multiple dose 1 mg): 1.61 (46) L/h
t1/2 ([3]; multiple dose 1 mg): 33.1 (38) h
tmax ([3]; multiple dose 1 mg): 4.04 (3.98–4.23) h
Cmax ([3]; multiple dose 1 mg, n = 8): 2.57 (25) ng/mL
AUCτ,ss ([3]; multiple dose 6 mg): 151 (54) ng·h/mL
CLR ([3]; multiple dose 6 mg): 1.09 (86) L/h
t1/2 ([3]; multiple dose 6 mg): 38.1 (29) h
tmax ([3]; multiple dose 6 mg): 3.87 (1.95–4.00) h
Cmax ([3]; multiple dose 6 mg, n = 9): 11.2 (71) ng/mL
AUCτ,ss ([3]; multiple dose 26 mg): 1020 (50) ng·h/mL
CLR ([3]; multiple dose 26 mg): 1.29 (39) L/h
t1/2 ([3]; multiple dose 26 mg): 46.3 (25) h
tmax ([3]; multiple dose 26 mg): 4.03 (2.00–5.78) h
Cmax ([3]; multiple dose 26 mg, n = 9): 72.8 (61) ng/mL
IC50 [6]: > 14 µM
free fraction in brain homogenate [10]: 0.026
SMILES: COc1cnc(C(=O)Nc2ccc(F)c([C@]34CN(c5ncc(F)cn5)C[C@H]3CSC(N)=N4)c2)cn1 [LY3202626]
time CSF Aβ1-x remained significantly suppressed after dosing [4]: 24 h
maximal reduction of CSF Aβ1-x ([4]; 9 h time point): ~80%
reduction of plasma Aβ1-x ([4]; 48 h time point): approximately 40%
suppression of plasma Aβ1-x levels ([4]; by 2 h after dosing, vs baseline): up to 80%
CSF Aβ1–42 mean reduction from baseline at nadir ([5]; single dose 1.6 mg): –33.4%
time of mean nadir of CSF Aβ1–42 ([5]; single dose 1.6 mg): approximately 10 h
CSF Aβ1–42 mean reduction from baseline at nadir ([5]; single dose 26 mg): –71.6%
time of mean nadir of CSF Aβ1–42 ([5]; single dose 26 mg): approximately 28 h
Cortex C99 decrease vs vehicle ([7]; 3 h): 65%
Cortex sAβPPβ decrease vs vehicle ([7]; 3 h): 34%
CSF Aβ1-X reduction vs vehicle, time course ([7]; 3 hrs): 75%
decrease in CSF Aβ1–40 from baseline [8, 12]: approximately 50%
decrease in CSF Aβ1–42 from baseline [8, 12]: approximately 50%
lowering of CSF Aβ species, modeling of the clinical data ([8]; 12 mg QD): at least 90%
increase in CSF sAβPPα from baseline ([8]; 26 mg daily for 14 days): 111%
reduction in CSF sAβPPβ from baseline ([8]; 26 mg daily for 14 days): 92.7%
reduction in CSF Aβ1–40 from baseline [8, 13]: approximately 94%
reduction in CSF Aβ1–42 from baseline [8, 13]: approximately 94%
decrease in CSF sAβPPβ ([8]; multiple doses of 6 mg): more than 70%
hepatotoxicity [9]: no evidence of hepatotoxicity
EC50 ([11]; read-out: EC50 for inducing cytotoxicity in PDAPP neurons, MTT): > 100 µM
IC50 ([11]; read-out: PDAPP 1° Neuron Cytotox Relative IC50, n = 1/7): > 100 µM

Source: publication PMC8842743 (Journal of Alzheimer's Disease Reports, 2022)
